Published values gathered from unrelated publications.
Lines come from different studies, so protocols differ.
Target: Serine/threonine-protein kinase LATS2 (LATS2, Homo sapiens, UniProt Q9NRM7)
Residues used in one study (Q9NRM7 1-1088): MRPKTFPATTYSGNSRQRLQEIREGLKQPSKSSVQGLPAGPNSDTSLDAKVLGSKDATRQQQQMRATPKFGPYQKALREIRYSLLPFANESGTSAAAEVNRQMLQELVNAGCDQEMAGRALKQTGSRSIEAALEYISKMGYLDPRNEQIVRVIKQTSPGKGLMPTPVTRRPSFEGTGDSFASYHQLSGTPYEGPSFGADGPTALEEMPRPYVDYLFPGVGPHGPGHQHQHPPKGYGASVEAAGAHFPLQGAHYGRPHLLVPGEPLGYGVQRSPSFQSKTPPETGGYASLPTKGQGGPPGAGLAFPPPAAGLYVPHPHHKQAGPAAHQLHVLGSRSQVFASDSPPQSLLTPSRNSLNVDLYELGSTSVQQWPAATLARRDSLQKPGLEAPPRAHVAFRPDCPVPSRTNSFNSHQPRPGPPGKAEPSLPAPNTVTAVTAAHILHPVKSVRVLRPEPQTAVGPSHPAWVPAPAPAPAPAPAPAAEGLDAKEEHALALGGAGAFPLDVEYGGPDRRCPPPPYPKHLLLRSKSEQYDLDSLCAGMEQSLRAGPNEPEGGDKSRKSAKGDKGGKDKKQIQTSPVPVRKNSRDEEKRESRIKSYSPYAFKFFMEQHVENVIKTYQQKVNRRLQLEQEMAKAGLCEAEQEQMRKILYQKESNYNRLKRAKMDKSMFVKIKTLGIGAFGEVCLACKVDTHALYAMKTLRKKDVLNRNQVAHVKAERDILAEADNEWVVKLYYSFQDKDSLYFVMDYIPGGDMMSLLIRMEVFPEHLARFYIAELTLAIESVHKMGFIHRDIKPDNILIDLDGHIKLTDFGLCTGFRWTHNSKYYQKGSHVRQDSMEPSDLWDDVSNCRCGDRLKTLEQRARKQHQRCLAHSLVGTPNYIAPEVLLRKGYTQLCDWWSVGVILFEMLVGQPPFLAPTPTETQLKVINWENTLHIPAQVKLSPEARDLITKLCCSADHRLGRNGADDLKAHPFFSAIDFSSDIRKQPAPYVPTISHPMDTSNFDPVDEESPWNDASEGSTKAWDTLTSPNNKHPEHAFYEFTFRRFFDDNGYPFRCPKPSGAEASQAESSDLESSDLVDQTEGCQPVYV

With `O=C(NCCCN1CCOCC1)c1ccc(Nc2nccc(-c3cc4ccccc4s3)n2)cc1` the remaining binding was 100% (binding, competition with immobilised ligand; 1 µM).
With `COc1ncc2cc3ccccc3nc2c1C#N` the remaining binding was 90% (cell-free assay, competition with immobilised ligand; 5 µM).
`Cc1nccc(COC(=O)N2C[C@@H]3[C@@H](CNC(=O)c4ccc5[nH]nnc5c4)[C@@H]3C2)n1` gave a remaining binding of 97% (cell-free assay, competition with immobilised ligand; 1 µM).
`CN(C)c1ncc(F)c(-c2cnn3ncccc23)n1` gave a remaining binding of 72% (binding; 1 µM).
`Nc1ncc2c(n1)-c1c([nH]c3ccc(C#CC4CC4)cc13)CCCC2` has a remaining binding of 91% (binding, competition with immobilised ligand; 1 µM).
With `Cn1nc(C(=O)NCc2ccc(C(=O)O)cc2)cc1-c1ccc2[nH]ccc2c1` the remaining binding was 100% (cell-free assay, competition with immobilised ligand; 0.1 µM).
The remaining binding of `O=C(NCC1CCOCC1)c1n[nH]cc1NC(=O)c1c(F)cccc1F` is reported as 87% (binding, competition with immobilised ligand; 1 µM).
`C[C@H]1CCN(c2nccc(-c3cnn4ncccc34)n2)C1` gave a remaining binding of 83% (binding; 1 µM).
`CNC(=O)[C@@H]1CC[C@@H](n2c(-c3ccc4cnccc4c3)nc3ccc(C(=O)NCc4cccc(C(N)=O)c4)cc32)C1` has a remaining binding of 100% (binding, competition with immobilised ligand; 1 µM).
With `CC1CCCN1c1nccc(-c2cnn3ncccc23)n1` (centres unmarked) the remaining binding was 100% (binding; 1 µM).
With `O=C(c1ccc(Nc2ncc(Cl)c(-c3ccc(Cl)s3)n2)cc1)N1CCC(N2CCCC2)CC1` the remaining binding was 3.8% (binding, competition with immobilised ligand; 1 µM).
`NS(=O)(=O)c1cc(NC(=O)Cc2ccccc2)ccc1Oc1cccc(Cl)c1` has a remaining binding of 94% (cell-free assay, competition with immobilised ligand; 1 µM).
`c1cnn2ncc(-c3ccnc(N4CCC45COC5)n3)c2c1` gave a remaining binding of 88% (binding; 1 µM).
The remaining binding of `COc1cnc(Nc2cccc(S(N)(=O)=O)c2)nc1N1CCN(c2ccccc2)CC1` is reported as 74% (binding, competition with immobilised ligand; 1 µM).
The remaining binding of `COc1cc(-c2cn(C3CCc4ccccc4N(CC(F)(F)F)C3=O)nn2)ccc1-n1ccc(C)n1` (centres unmarked) is reported as 69% (cell-free assay, competition with immobilised ligand; 1 µM).
With `O=C(c1ccc(Nc2ncc(Cl)c(-c3cc4ccccc4s3)n2)cc1)N1CCC(N2CCCC2)CC1` the remaining binding was 15% (binding, competition with immobilised ligand; 1 µM).
`CN(C)c1nccc(-c2cnc3ncccn23)n1` has a remaining binding of 79% (binding; 1 µM).
`O=C1CCc2cc(Nc3cc(OC4CCOCC4)c([N+](=O)[O-])cc3Cl)ccc2N1` gave a remaining binding of 80% (cell-free assay, competition with immobilised ligand; 1 µM).
For `CN(c1nccc(-c2cnn3ncccc23)n1)C1CC1`, the remaining binding was 100% (binding; 1 µM).
The remaining binding of `CN(C)CC#Cc1ccc(OCCCc2sc(N3CCc4cccc(C(=O)Nc5nc6ccccc6s5)c4C3)nc2C(=O)O)c(F)c1` is reported as 95% (cell-free assay, competition with immobilised ligand; 1 µM).
